ChEMBL document CHEMBL3751760, “Discovery of Novel Potent and Selective Agonists at the Melanocortin-3 Receptor” (J Med Chem, 2015)
Active and inactive are the calls of the source. No cut-off for these calls is given here. Where a SMILES comes first, the peptide text is derived from it. Bridges are numbered along the chain shown (N, C = ends). [ ]: non-standard residue; d: D form. d2Nal = N[C@H](Cc1ccc2ccccc2c1)C(=O)O; Nle = CCCC[C@H](N)C(=O)O

Legend:
Melanocortin receptor 3 [1] = biological target: T1, Melanocortin receptor 3 (Homo sapiens, UniProt P41968); experiment: Agonist activity at human melanocortin 3 receptor expressed in HEK293 cells assessed as intracellular cAMP accumulation incubated for 3 mins in presence of IBMX; format: functional, cell-based
T1 sequence (P41968 whole entry): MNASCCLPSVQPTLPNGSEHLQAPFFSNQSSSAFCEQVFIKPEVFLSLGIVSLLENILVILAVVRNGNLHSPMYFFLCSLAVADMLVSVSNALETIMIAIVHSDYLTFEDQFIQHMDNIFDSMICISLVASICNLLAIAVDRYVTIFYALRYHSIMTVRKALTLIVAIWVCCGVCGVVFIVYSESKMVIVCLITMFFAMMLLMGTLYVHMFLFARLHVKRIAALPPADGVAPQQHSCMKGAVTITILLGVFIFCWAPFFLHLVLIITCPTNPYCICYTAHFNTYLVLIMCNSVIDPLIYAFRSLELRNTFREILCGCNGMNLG
Method in brief: (§1)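 HEK293 cells stably expressing the receptor were grown in MEM with 10% FBS and seeded 48 h ahead to 100000 cells/well. Cells were preincubated in EBSS with IBMX (0.5 mM) for 1 min at 37 °C, then given varied peptide concentrations for 3 min at 37 °C. The reaction was stopped with ice-cold Tris/EDTA, lysates were boiled 15 min, and cAMP was read by competitive binding kit.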

Melanocortin receptor 5 [2] = biological target: T2, Melanocortin receptor 5 (Homo sapiens, UniProt P33032); experiment: Agonist activity at human melanocortin 5 receptor expressed in HEK293 cells assessed as intracellular cAMP accumulation incubated for 3 mins in presence of IBMX; format: functional, cell-based; method in brief: as §1
T2 sequence (P33032 whole entry): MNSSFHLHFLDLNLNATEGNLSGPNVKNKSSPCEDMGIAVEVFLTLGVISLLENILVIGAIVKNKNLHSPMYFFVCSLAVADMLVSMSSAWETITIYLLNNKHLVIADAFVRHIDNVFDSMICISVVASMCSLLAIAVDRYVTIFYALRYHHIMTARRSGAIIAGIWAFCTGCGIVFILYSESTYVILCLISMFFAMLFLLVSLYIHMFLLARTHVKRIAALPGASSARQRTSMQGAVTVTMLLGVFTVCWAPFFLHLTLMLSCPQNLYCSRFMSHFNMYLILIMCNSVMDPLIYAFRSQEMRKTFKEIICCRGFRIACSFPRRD

Melanocortin receptor 3 [3] = biological target: T1, Melanocortin receptor 3; experiment: Displacement of 125I-labeled [Nle4,DPhe7]-alpha-MSH from human melanocortin 3 receptor expressed in HEK293 cells incubated for 40 mins by gamma counting analysis; format: cell-based
Melanocortin receptor 4 [4] = biological target: T3, Melanocortin receptor 4 (Homo sapiens, UniProt P32245); experiment: Displacement of 125I-labeled [Nle4,DPhe7]-alpha-MSH from human melanocortin 4 receptor expressed in HEK293 cells incubated for 40 mins by gamma counting analysis; format: cell-based
T3 sequence (P32245 whole entry): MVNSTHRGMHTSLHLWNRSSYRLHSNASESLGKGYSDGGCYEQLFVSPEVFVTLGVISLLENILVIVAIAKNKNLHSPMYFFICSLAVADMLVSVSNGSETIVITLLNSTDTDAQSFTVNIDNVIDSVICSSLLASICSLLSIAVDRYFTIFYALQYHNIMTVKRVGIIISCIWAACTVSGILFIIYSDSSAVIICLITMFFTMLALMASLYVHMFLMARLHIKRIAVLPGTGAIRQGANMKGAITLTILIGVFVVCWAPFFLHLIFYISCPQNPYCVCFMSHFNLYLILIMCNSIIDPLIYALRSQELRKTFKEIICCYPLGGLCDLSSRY

[5] = biological target: T4, Melanocyte-stimulating hormone receptor (Homo sapiens, UniProt Q01726); experiment: Agonist activity at human melanocortin 1 receptor expressed in HEK293 cells assessed as intracellular cAMP accumulation incubated for 3 mins in presence of IBMX; format: functional, cell-based; method in brief: as §1
Target sequence in this assay (Q01726 whole entry): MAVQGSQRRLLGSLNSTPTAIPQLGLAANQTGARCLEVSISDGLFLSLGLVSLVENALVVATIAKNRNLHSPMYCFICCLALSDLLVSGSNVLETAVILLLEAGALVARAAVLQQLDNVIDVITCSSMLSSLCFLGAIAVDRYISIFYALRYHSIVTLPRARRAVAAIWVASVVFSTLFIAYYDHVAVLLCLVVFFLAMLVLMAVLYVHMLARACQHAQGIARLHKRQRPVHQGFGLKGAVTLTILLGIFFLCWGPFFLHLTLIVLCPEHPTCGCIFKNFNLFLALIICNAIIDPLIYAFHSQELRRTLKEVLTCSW

Melanocortin receptor 5 [6] = biological target: T2, Melanocortin receptor 5; experiment: Displacement of 125I-labeled [Nle4,DPhe7]-alpha-MSH from human melanocortin 5 receptor expressed in HEK293 cells incubated for 40 mins by gamma counting analysis; format: cell-based
[7] = biological target: T4, Melanocyte-stimulating hormone receptor; experiment: Displacement of 125I-labeled [Nle4,DPhe7]-alpha-MSH from human melanocortin 1 receptor expressed in HEK293 cells incubated for 40 mins by gamma counting analysis; format: cell-based
Method in brief: (§2)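 Whole-cell competition on stably transfected HEK293 cells, 100000 cells/well, seeded 48 h ahead. Binding buffer: MEM with Earle's salts, 25 mM HEPES pH 7.4, 0.2% BSA, 1 mM 1,10-phenanthroline, leupeptin, bacitracin. After washing, cells lysed with NaOH/Triton X-100 and read by γ counting.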
Target sequence in this assay (Q01726 whole entry): as above

Melanocortin receptor 4 [8] = biological target: T3, Melanocortin receptor 4; experiment: Agonist activity at human melanocortin 4 receptor expressed in HEK293 cells assessed as intracellular cAMP accumulation incubated for 3 mins in presence of IBMX; format: functional, cell-based; method in brief: as §1
Melanocortin receptor 5 [9] = biological target: T2, Melanocortin receptor 5; experiment: Agonist activity at human melanocortin 5 receptor expressed in HEK293 cells assessed as increase in intracellular cAMP accumulation incubated for 3 mins relative to MT-2; format: functional, cell-based
Method in brief: (§3)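 Same cAMP protocol in stably transfected HEK293 cells: IBMX (0.5 mM) preincubation for 1 min, then a peptide concentration series for 3 min at 37 °C, and cAMP measured by competitive binding kit.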

Melanocortin receptor 4 [10] = biological target: T3, Melanocortin receptor 4; experiment: Agonist activity at human melanocortin 4 receptor expressed in HEK293 cells assessed as increase in intracellular cAMP accumulation incubated for 3 mins relative to MT-2; format: functional, cell-based
Method in brief: as §3, with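 “kit. Act% max = highest cAMP level reached by the peptide divided by the highest level reached by MT-II, in percent.” for “kit.”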

[11] = biological target: T4, Melanocyte-stimulating hormone receptor; experiment: Agonist activity at human melanocortin 1 receptor expressed in HEK293 cells assessed as increase in intracellular cAMP accumulation incubated for 3 mins relative to MT-2; format: functional, cell-based
Method in brief: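 Stably transfected HEK293 cells grown in MEM with 10% FBS, penicillin/streptomycin and 1 mM sodium pyruvate, seeded 48 h ahead to 100000 cells/well. Cells preincubated 1 min at 37 °C in EBSS with IBMX (0.5 mM), then exposed to a concentration series for 3 min at 37 °C. Stopped with ice-cold Tris/EDTA, boiled 15 min, cAMP measured by competitive binding kit. Maximal cAMP expressed relative to the MT-II maximum; N = 4.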
Target sequence in this assay (Q01726 whole entry, looked up): as the sequence (Q01726 whole entry) above

Melanocortin receptor 3 [12] = biological target: T1, Melanocortin receptor 3; experiment: Agonist activity at human melanocortin 3 receptor expressed in HEK293 cells assessed as increase in intracellular cAMP accumulation incubated for 3 mins relative to MT-2; format: functional, cell-based; method in brief: as §3
[13] = biological target: T4, Melanocyte-stimulating hormone receptor; experiment: Displacement of 125I-labeled [Nle4,DPhe7]-alpha-MSH from human melanocortin 1 receptor expressed in HEK293 cells at 10 uM incubated for 40 mins by gamma counting analysis; format: cell-based
Method in brief: as §2, with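 “bacitracin. Unlabeled peptide plus 125I-[Nle4,DPhe7]-α-MSH (0.1386 nM, 100000 cpm/well) for 40 min at 37 °C.” for “bacitracin.”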
Target sequence in this assay (Q01726 whole entry, looked up): as the sequence (Q01726 whole entry) above

Melanocortin receptor 4 [14] = biological target: T3, Melanocortin receptor 4; experiment: Agonist activity at human melanocortin 4 receptor expressed in HEK293 cells assessed as intracellular cAMP accumulation at 10 uM incubated for 3 mins in presence of IBMX; format: functional, cell-based
Method in brief: (§4)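 Stably transfected HEK293 cells were grown in MEM with 10% FBS, penicillin/streptomycin and 1 mM sodium pyruvate, and seeded 48 h before assay to 100000 cells/well. Cells were preincubated 1 min at 37 °C in EBSS with IBMX (0.5 mM), then exposed to peptide for 3 min at 37 °C. The reaction was stopped with ice-cold Tris/EDTA, lysates were boiled 15 min, and cAMP was read by competitive binding kit.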

Melanocortin receptor 5 [15] = biological target: T2, Melanocortin receptor 5; experiment: Displacement of 125I-labeled [Nle4,DPhe7]-alpha-MSH from human melanocortin 5 receptor expressed in HEK293 cells at 10 uM incubated for 40 mins by gamma counting analysis; format: cell-based
Method in brief: as §2, with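 “bacitracin. Unlabeled peptide plus 125I-[Nle4,DPhe7]-α-MSH (0.1386 nM, 100000 cpm/well) for 40 min at 37 °C.” for “bacitracin.”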

Melanocortin receptor 5 [16] = biological target: T2, Melanocortin receptor 5; experiment: Agonist activity at human melanocortin 5 receptor expressed in HEK293 cells assessed as intracellular cAMP accumulation at 10 uM incubated for 3 mins in presence of IBMX; format: functional, cell-based; method in brief: as §4
Melanocortin receptor 3 [17] = biological target: T1, Melanocortin receptor 3; experiment: Agonist activity at human melanocortin 3 receptor expressed in HEK293 cells assessed as intracellular cAMP accumulation at 10 uM incubated for 3 mins in presence of IBMX; format: functional, cell-based; method in brief: as §4

## CCCC[C@H](NC(C)=O)C(=O)N[C@H]1CC(=O)NCCCC[C@@H](C(N)=O)NC(=O)[C@H](Cc2c[nH]c3ccccc23)NC(=O)[C@H](CCCNC(=N)N)NC(=O)[C@@H](Cc2ccccc2)NC(=O)[C@@H]2CCCN2C(=O)[C@H](Cc2c[nH]c3ccccc23)NC1=O
Melanocortin receptor 3 [1]
  EC50: > 1000 nM
Melanocortin receptor 5 [2]
  EC50: 73 nM
Melanocortin receptor 3 [3]; hek293
  IC50: 580 nM
Melanocortin receptor 4 [4]; hek293
  IC50: > 1000 nM
[5]; hek293
  EC50: 26 nM
Melanocortin receptor 5 [6]
  IC50: > 1000 nM
[7]; hek293
  IC50: > 5000 nM
Melanocortin receptor 4 [8]
  EC50: 220 nM

## CCCC[C@@H](NC(C)=O)C(=O)N[C@H]1CC(=O)NCCCC[C@@H](C(N)=O)NC(=O)[C@@H](Cc2c[nH]c3ccccc23)NC(=O)[C@@H](CCCNC(=N)N)NC(=O)[C@@H](Cc2ccccc2)NC(=O)[C@@H]2CCCN2C(=O)[C@H](Cc2c[nH]c3ccccc23)NC1=O
Melanocortin receptor 5 [9]
  %max: 89%
Melanocortin receptor 4 [10]
  %max: 84%
[11]
  %max: 100%
Melanocortin receptor 3 [12]
  %max: 0%

## CCCC[C@H](NC(C)=O)C(=O)N[C@H]1CC(=O)NCCCC[C@@H](C(N)=O)NC(=O)[C@H](Cc2c[nH]c3ccccc23)NC(=O)[C@H](CCCNC(=N)N)NC(=O)[C@@H](Cc2ccc3ccccc3c2)NC(=O)[C@@H]2CCCN2C(=O)[C@H](Cc2c[nH]c3ccccc23)NC1=O
[5]; hek293
  EC50: > 1000 nM

## CCCC[C@H](NC(C)=O)C(=O)N[C@@H]1CC(=O)NCCCC[C@H](C(N)=O)NC(=O)[C@H](Cc2c[nH]c3ccccc23)NC(=O)[C@H](CCCNC(=N)N)NC(=O)[C@H](Cc2ccc3ccccc3c2)NC(=O)[C@H]2CCCN2C(=O)[C@@H](Cc2c[nH]c3ccccc23)NC1=O
[13]
  inhibition: inactive
[11]
  %max: 100%

## CCCC[C@H](NC(C)=O)C(=O)N[C@H]1CC(=O)NCCCC[C@@H](C(N)=O)NC(=O)[C@H](Cc2c[nH]c3ccccc23)NC(=O)[C@H](CCCNC(=N)N)NC(=O)[C@@H](Cc2ccc3ccccc3c2)NC(=O)[C@@H]2CCCN2C(=O)[C@@H]2CCCN2C1=O (Ac-[Nle]DPP[d2Nal]RWK-NH2; lactam 2-8)
[11]
  %max: 100%
[7]
  IC50: > 5000 nM

## CCCC[C@H](NC(C)=O)C(=O)N[C@H]1CC(=O)NCCCC[C@@H](C(N)=O)NC(=O)[C@H](Cc2c[nH]c3ccccc23)NC(=O)[C@H](CCCNC(=N)N)NC(=O)[C@@H](Cc2ccccc2)NC(=O)[C@@H]2CCCN2C(=O)[C@@H]2CCCN2C1=O (Ac-[Nle]DPP[dF]RWK-NH2; lactam 2-8)
Melanocortin receptor 3 [3]
  IC50: 590 nM
Melanocortin receptor 4 [14]
  Activity: 0%
Melanocortin receptor 4 [4]
  IC50: 1300 nM
[5]
  EC50: 860 nM
Melanocortin receptor 5 [15]
  inhibition: inactive
[11]
  %max: 100%
Melanocortin receptor 5 [16]
  Activity: 0%
Melanocortin receptor 3 [17]
  Activity: 0%
[7]
  IC50: > 5000 nM
